PvdQ inh: P. aeruginosa PvdQ acylase inhibitors, primary screen, biochemical, fluorescence, plate reader and imaging, single point. PvdQ acylase [Pseudomonas aeruginosa LESB58]. purified PvdQ acylase. inhibition, % at 10 µM. hit rate 0.063% among 340,000; in the data active means inhibition above about 30%, passing the limit was not always enough; inconclusive means no clear call, values can overlap the other calls
SR-BI DiI inh: inhibitors of SR-BI mediated HDL lipid uptake, primary screen, ldlA[mSR-BI] cells, fluorescence, single point | Scavenger receptor class B member 1 (Mus musculus), Q61009 | ldlA[mSR-BI] CHO cells, DiI-HDL uptake fluorescence, 3 h | inhibition, % at 12.5 µM | hit rate 0.96% among 320,000;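 active means mean replicate inhibition of at least 70% and a set share of replicates each scoring 70 or more; inconclusive means meets just one of the two criteria; inactive means fails both criteria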
SR-BI DiI-HDL act: activators of SR-BI mediated DiI-HDL uptake, primary screen, ldlA[mSR-BI] CHO cells, DiI fluorescence | 3 h; 100 = double the neutral-control signal | activation, % at 12.5 µM | hit rate 0.096% among 320,000;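 active means mean replicate activation of at least 60% and every replicate at or above 60%; inconclusive means mean or all-replicate condition met, but not both; inactive means mean below 60% and not all replicates reaching 60%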
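Assay system: CHO ldlA[mSR-BI] cells, LDL receptor-null, SR-BI overexpressing; medium: Ham's F12 with 0.5% BSA, HEPES 25 mM, pH 7.4; also added: DiI-HDL 10 µg/mL; timing: 3 h uptake period with compound, 37 °C; signal: DiI fluorescence, bottom read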
Xi reactivation: activators of inactive X chromosome reactivation, primary screen, imaging, XiGFP fibroblasts, GFP high-content imaging, set 2 | XiGFP mouse fibroblasts, % GFP-positive cells imaging, 3 d; cells co-treated with 5-aza-dC sensitizer; scaled so ellipticine positive control = 100% | activation, % at 7.58 µM | hit rate 0.055% among 360,000;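 active means mean normalized replicate activation at least 10% and every replicate at or above 10%; inconclusive means only one of the two criteria met; inactive means mean below 10% and not all replicates reach 10%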
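Assay system – SV40-immortalized XiGFP fibroblast cells, line 68-5-11 · Buffer or medium – DMEM supplemented with 5-aza-dC as sensitizing agent · Dosing – one concentration, pinned · Benchmarks – positive control ellipticine, 6 µM final · Times – 3 days compound exposure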
dFosB act: activators of delta FosB homodimer, primary screen, biochemical, fluorescence polarization, TAMRA-CDK5 oligo, single point; AID 493131, 2011; activation, % at 25 µM; purified delta FosB; percent of positive-control signal above neutral wells; hit rate 0.99% among 340,000;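 active means mean activation above about 17%, with every replicate also reaching it, limit read from the data, passing the limit was not always enough; inconclusive means only one of the two conditions met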
Target sequence (P13346 whole entry, looked up): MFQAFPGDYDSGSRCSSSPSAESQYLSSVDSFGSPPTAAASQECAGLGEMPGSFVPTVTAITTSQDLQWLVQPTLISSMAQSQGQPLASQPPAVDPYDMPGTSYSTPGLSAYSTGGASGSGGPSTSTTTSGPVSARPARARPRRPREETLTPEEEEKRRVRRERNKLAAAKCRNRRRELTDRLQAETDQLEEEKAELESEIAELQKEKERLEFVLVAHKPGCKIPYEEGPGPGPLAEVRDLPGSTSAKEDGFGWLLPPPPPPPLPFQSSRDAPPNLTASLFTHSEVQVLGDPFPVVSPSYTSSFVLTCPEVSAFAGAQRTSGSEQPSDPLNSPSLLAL
rRNA inh HTS: reduced GFP signal of wild-type E. coli, primary screen, bacterial rRNA inhibitor project, GFP/RFP fluorescence, OD600, single point. hit rate 1.6% among 350,000. E. coli WT GFP vs humanized-ribosome RFP mutants, 24 h; hits give low values; DMSO median 0, no signal -100. GFP signal change (wild-type ribosome), % (no concentration beside the values). AID 720706, 2013;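 active means significant combined selectivity score with lowered wild-type GFP, culture density cut under 30%, mutant RFP and density less affected; inactive means any of these conditions unmet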
AID977621: growth inhibition of wild-type GFP E. coli, dose response, H69 mutant RFP, cherry-pick; shares compounds with rRNA inh HTS; E. coli wild-type GFP strain growth, fluorescence, 24 h; activity change, negative = inhibition at 50 µM; 1,900 tested, under 10 active; AID 977621, 2014;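 active means Wild-type ribosome reporter drop at least double the humanized mutant ribosome reporter drop, growth loss under a set limit; inconclusive means no clear call, values can overlap the other calls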;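 further: wild-type GFP and H69 mutant RFP strains grown together 50/50 in each well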
AID977628: E. coli growth inhibition, wild-type GFP versus h24 humanized RFP strain, dose response, h24 mutant RFP vs wild-type GFP, cherry-pick; 1,900 tested, under 10 active; shares compounds with rRNA inh HTS; E. coli WT GFP strain growth, fluorescence, 24 h; AID 977628, 2014; activity change, negative = inhibition at 50 µM;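 active means compound lowering the normal-ribosome reporter at least twice as much as the humanized-ribosome reporter, growth loss under a set limit; inconclusive means no clear call, values can overlap the other calls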;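 further: wild-type GFP and h24 humanized RFP strains co-cultured 1 to 1 per well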
Large screens that a line does not name were inactive (follow-up assays come after a bar, where shown). An excerpt weighted towards active compounds, which were near 2.6% of everything screened.

Oc1ccc(-c2cn3ccccc3n2)cc1	none (no result: SR-BI DiI inh, SR-BI DiI-HDL act)
Cc1cc2nc(SCC(=O)O)nc(C)c2cc1C	rRNA inh HTS -17.4 (no result: Xi reactivation) | AID977621 inactive
Clc1ccccc1C1CC(c2ccccc2)=Nc2ccccc2N1 (stereo not given)	rRNA inh HTS -20 | AID977628 inconclusive
COc1ccc(-c2cn3cc(Cl)ccc3n2)cc1OC	rRNA inh HTS -27 (no result: Xi reactivation) | AID977628 inconclusive
O=S(=O)(c1cnc(Cl)c(Cl)c1)N1CCCc2ccccc21	rRNA inh HTS -25.1 | AID977621 inactive | AID977628 inactive
Cc1ccc(S(=O)(=O)N2CCCN(S(=O)(=O)c3ccccc3Br)CC2)cc1	rRNA inh HTS -17.1 | AID977621 inactive | AID977628 inconclusive
O=C1C=C(NCc2ccc(Cl)cc2)CC(c2ccco2)C1 (stereo not given)	none (no result: Xi reactivation, rRNA inh HTS)
CC1Cc2ccccc2N1C(=O)CN1C(=O)NC(C)(CCc2ccccc2)C1=O (stereo not given)	rRNA inh HTS -18 | AID977621 inactive | AID977628 inactive
COc1ccc(N2CCC(CNC(=S)Nc3cccc(OC)c3)C2)cc1 (stereo not given)	none (no result: PvdQ inh, SR-BI DiI inh, SR-BI DiI-HDL act, dFosB act, rRNA inh HTS)
CN(C)CCCN(C(=O)c1nc2ccccc2s1)c1nc2ccc(F)cc2s1	none
N/C(=N\OC(=O)c1cc(-c2ccccc2)nc2ccccc12)c1cccnc1	none (no result: rRNA inh HTS)
COc1ccc(NC(=O)c2ccc(COc3ccccc3)o2)c(OC)c1	none
Nc1nnc(SCC(=O)NNC(=O)c2ccc(Cl)cc2)s1	none
CCC(=O)N[C@@H]1CC[C@@H](CCNC(=O)Nc2ccc(C(F)(F)F)cc2)O[C@H]1CO	none (no result: PvdQ inh, SR-BI DiI inh, SR-BI DiI-HDL act, dFosB act)
Cc1ccc(CSCC(=O)Nc2ccccc2F)cc1	rRNA inh HTS -23 (no result: SR-BI DiI inh, SR-BI DiI-HDL act) | AID977621 inactive | AID977628 inconclusive
O=C(CCCN1C(=O)S/C(=C\C=C\c2ccccc2)C1=O)Nc1ccc(C(=O)O)cc1	none
Cn1c(CO)cnc1SCC(=O)c1ccc(Br)cc1	rRNA inh HTS -20.7 | AID977621 inactive | AID977628 inactive
Cc1ccc(NC(=O)C2CCN(S(=O)(=O)c3ccc4c(c3)NC(=O)CO4)CC2)cc1	rRNA inh HTS -18.3 | AID977628 inactive
CCOC(=O)C1NN=C(C(=O)c2ccccc2)C1c1ccc(OC)cc1 (stereo not given)	rRNA inh HTS -25.2 | AID977621 inactive | AID977628 inactive
Cc1ccc(S(=O)(=O)N2CCOCC2)cc1NC(=O)COc1ncnc2ccccc12	none (no result: rRNA inh HTS)
Cc1ccc(NC(=S)c2nc3ccccc3[nH]2)c(C)c1	none (no result: rRNA inh HTS)
NS(=O)(=O)c1cccc(NC(=O)COc2ncnc3c2cnn3-c2ccccc2)c1	rRNA inh HTS -19.5 | AID977621 inconclusive
CCOc1ccc(-n2cc(C(=O)NC(C)C)c3cc(OC)c(OC)cc3c2=O)cc1	none (no result: Xi reactivation, rRNA inh HTS)
COc1ccc(-c2noc(-c3ccc4c(c3)OCO4)n2)cc1	none (no result: Xi reactivation, rRNA inh HTS)
C=CCOC(=O)C1=C(C)NC(SCC(N)=O)=C(C#N)C1c1ccc(C)cc1 (stereo not given)	none
CN(C)c1ccc(-c2nnn(CC(=O)Nc3ccccc3N3CCOCC3)n2)cc1	rRNA inh HTS -16 (no result: Xi reactivation) | AID977621 inactive | AID977628 inactive
CCOc1ccc(S(=O)(=O)NCC2CCCO2)cc1NC(=O)c1ccccc1F (stereo not given)	none (no result: SR-BI DiI inh, SR-BI DiI-HDL act)
COc1ccc(NC(=O)N(C)C[C@H]2Oc3ccc(NC(=O)CCCCCC(=O)Nc4ccccc4N)cc3C(=O)N([C@H](C)CO)C[C@@H]2C)cc1	none (no result: PvdQ inh, SR-BI DiI inh, SR-BI DiI-HDL act, dFosB act)
O=C(CCCOc1ccc(Cl)cc1Cl)Nc1ccccc1C(=O)O	rRNA inh HTS -30 (no result: SR-BI DiI inh, SR-BI DiI-HDL act) | AID977621 inactive
COc1cc(OC)cc(C(=O)NNC(=S)Nc2ccccc2OC)c1	none
Cc1ccc(NC(=O)c2ccc([N+](=O)[O-])o2)c(C)c1	rRNA inh HTS -33.0 | AID977628 inactive
C[C@H]1C[C@H]2[C@@H]3CCC4=CC(=O)C=C[C@]4(C)[C@@]3(F)[C@@H](O)C[C@]2(C)[C@@]1(O)C(=O)CO	none (no result: rRNA inh HTS)
COc1ccc(CNc2cc([N+](=O)[O-])ccc2OC)cc1	rRNA inh HTS -21 (no result: Xi reactivation) | AID977621 inactive
C#CCOCCOCCOCCNc1nc(N2CCN(C(=O)[C@H](CCCCN)n3cc([C@@H](N)CO)nn3)CC2)nc(N2CCN(C(=O)[C@H](Cc3ccc(O)cc3)n3cc([C@@H](N)CC(C)C)nn3)CC2)n1	none
Cn1c(=O)n(C)c2cc([N+](=O)[O-])c(N3CCN(C(=O)c4cccc(F)c4)CC3)cc21	rRNA inh HTS -18.0 | AID977621 inactive | AID977628 inconclusive
Cc1ccc(C)c(N2CCN(C(=O)CCS(=O)(=O)c3ccc4c(c3)oc(=O)n4C)CC2)c1	rRNA inh HTS -19.4 | AID977621 inactive | AID977628 inactive
Nc1nc(Nc2ccccc2F)nc(NCc2ccco2)c1[N+](=O)[O-]	rRNA inh HTS -20 | AID977621 inconclusive
Nc1nc2ccccc2n1CCOc1ccc(F)cc1	rRNA inh HTS -21 | AID977621 inactive | AID977628 inactive
CC1CCCCN1Cc1ccc(N(C)C)cc1 (stereo not given)	none (no result: Xi reactivation)
CN(C)c1nccc(N(Cc2ccccc2)Cc2ccccc2)c1C#N	none (no result: Xi reactivation, rRNA inh HTS)
Cc1nc2ncnn2c(N2CCC(C(=O)NC3CCCC3)CC2)c1Cc1ccccc1	rRNA inh HTS -19.0 (no result: Xi reactivation) | AID977621 inactive | AID977628 inactive
O=C(O)c1ccccc1NC(=O)C(c1ccccc1)c1ccccc1	rRNA inh HTS -30 | AID977621 inactive | AID977628 inactive
COc1ccc(-c2noc(CCc3ccccc3)n2)cc1	rRNA inh HTS -19.9 | AID977621 inactive | AID977628 inactive
CCN(Cc1ccccc1)S(=O)(=O)c1ccc(C(=O)N(CCCN(C)C)c2nc3ccc(F)cc3s2)cc1	none
Cc1nn(-c2ccc(Cl)cc2)c(=O)c2ccccc12	none
Nc1[nH]c(C(=O)c2ccccc2)c(-c2ccc(Br)cc2)c1C(=O)c1cccs1	rRNA inh HTS -34 (no result: PvdQ inh, SR-BI DiI inh, SR-BI DiI-HDL act, dFosB act) | AID977621 inconclusive
COc1ccc(CNC(=O)c2sc3nc4c(c(C(F)(F)F)c3c2N)CCC4)cc1OC	rRNA inh HTS -19 | AID977621 inactive | AID977628 inactive
Cc1cccc(OCc2nnc(SCC(=O)Nc3ncc(C)s3)o2)c1	rRNA inh HTS -34 | AID977628 inactive
Cc1c(Br)c([N+](=O)[O-])nn1CC(=O)Nc1sc2c(c1C(=O)OC(C)C)CCCC2	none (no result: Xi reactivation, rRNA inh HTS)
COc1ccc(NC(=S)NCc2ccco2)cc1	none (no result: Xi reactivation, rRNA inh HTS)
